Biological target: c-Myc/Max (Homo sapiens, UniProt P01106+P61244)
Test: Disruption of human recombinant c-Myc-Max(S)/DNA (unknown origin) binding assessed as complex level at 100 uM by electrophoretic mobility shift assay relative to control
Type: protein-complex assay
Procedure, shortened: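 Recombinant c-Myc 353–437 bHLH-ZIP with full-length Max(S), or Max(L) alone, from E. coli (His₆ removed by TEV), each 30 nM, with 30 nM HEX-labelled double-stranded oligonucleotide bearing a c-Myc site; buffer 1× PBS pH 7.3, 1 mM EDTA, 0.1% NP40, 5% glycerol, 1 mM DTT, 400 µg/mL BSA; complex level relative to DMSO control; three independent EMSAs.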

COC(=O)c1ccc(NC(=O)c2ccc([N+](=O)[O-])c(OC(C)C)c2)c(OCc2ccccc2)c1
Activity: 73%

COC(=O)c1ccc(NC(=O)c2ccc([N+](=O)[O-])c(OCc3cccc4ccccc34)c2)c(OC2Cc3ccccc3C2)c1
Activity: 117%

CC(C)COc1cc(NC(=O)c2ccc([N+](=O)[O-])cc2OCC(C)C)ccc1C(=O)O
Activity: 96%

O=C(O)c1ccc(NC(=O)c2ccc([N+](=O)[O-])cc2)cc1
Activity: 87%

COC(=O)c1ccc(NC(=O)c2ccc([N+](=O)[O-])c(OCc3ccccc3)c2)c(OCc2ccccc2)c1
Activity: 85%

CC(C)COc1cc(NC(=O)c2ccc([N+](=O)[O-])c(OCC(C)C)c2)ccc1C(=O)O
Activity: 80%

COC(=O)c1ccc(NC(=O)c2ccc([N+](=O)[O-])c(OCC(C)C)c2)c(OCC(C)C)c1
Activity: 112%

CC(C)COc1cc(C(=O)Nc2ccc(C(=O)O)cc2OCC(C)C)ccc1NC(=O)COCC(=O)O
Activity: 89%

CC(C)COc1cc(C(=O)O)ccc1NC(=O)c1ccc([N+](=O)[O-])c(OC2Cc3ccccc3C2)c1
Activity: 65%

CC(C)COc1cc(C(=O)Nc2ccc(C(=O)O)cc2OCc2ccncc2)ccc1[N+](=O)[O-]
Activity: 87%

CC(C)COc1cc(C(=O)Nc2ccc(C(=O)O)cc2)ccc1[N+](=O)[O-]
Activity: 81%

CC(C)COc1cc(C(=O)O)ccc1NC(=O)c1ccc([N+](=O)[O-])c(OCc2ccccn2)c1
Activity: 100%

COC(=O)c1ccc(NC(=O)c2ccc([N+](=O)[O-])c(OC(C)C)c2)c(OC2Cc3ccccc3C2)c1
Activity: 109%

COC(=O)c1ccc(NC(=O)c2ccc([N+](=O)[O-])c(OC(C)C)c2)c(OCC(C)C)c1
Activity: 70%

COC(=O)c1ccc(NC(=O)c2ccc([N+](=O)[O-])c(OC3Cc4ccccc4C3)c2)c(OC2Cc3ccccc3C2)c1
Activity: 100%

CC(C)COc1cc(C(=O)O)ccc1NC(=O)c1ccc([N+](=O)[O-])cc1OCC(C)C
Activity: 120%

CC(C)COc1cc(C(=O)Nc2ccc(C(=O)O)cc2OCC(C)C)ccc1NC(=O)C(=O)O
Activity: 99%

CC(C)COc1cc(C(=O)Nc2ccc(C(=O)O)cc2OCc2cccnc2)ccc1[N+](=O)[O-]
Activity: 75%

CC(C)COc1cc(C(=O)O)ccc1NC(=O)c1ccc(N)c(OC2Cc3ccccc3C2)c1
Activity: 87%

COC(=O)c1ccc(NC(=O)c2ccc([N+](=O)[O-])c(OCc3ccccc3)c2)c(OC2Cc3ccccc3C2)c1
Activity: 112%

CC(C)Oc1cc(C(=O)O)ccc1NC(=O)c1ccc([N+](=O)[O-])c(OC(C)C)c1
Activity: 47%

CC(C)COc1nc(C(=O)Nc2ccc(C(=O)O)nc2OCC(C)C)ccc1N
Activity: 79%

CC(C)COc1cc(C(=O)NCC(=O)O)ccc1NC(=O)c1ccc([N+](=O)[O-])c(OCC(C)C)c1
Activity: 107%

COC(=O)c1ccc(NC(=O)c2ccc([N+](=O)[O-])c(OCc3ccccc3)c2)c(OCC(C)C)c1
Activity: 75%

COC(=O)c1ccc(NC(=O)c2ccc([N+](=O)[O-])c(OC3Cc4ccccc4C3)c2)c(OCC(C)C)c1
Activity: 90%

COC(=O)c1ccc(NC(=O)c2ccc([N+](=O)[O-])c(OC3Cc4ccccc4C3)c2)c(OCc2ccccc2)c1
Activity: 78%

CC(C)COc1cc(C(=O)Nc2ccc(C(=O)O)cc2OCC(C)C)ccc1N
Activity: 105%

CC(C)COc1cc(C(=O)Nc2ccc(C(=O)O)cc2OCc2ccccc2)ccc1[N+](=O)[O-]
Activity: 104%

COC(=O)c1ccc(NC(=O)c2ccc([N+](=O)[O-])c(OCc3cccc4ccccc34)c2)c(OCC(C)C)c1
Activity: 109%

CC(C)COc1cc(C(=O)N(CC(=O)O)CC(=O)O)ccc1NC(=O)c1ccc([N+](=O)[O-])c(OCC(C)C)c1
Activity: 99%

COC(=O)c1ccc(NC(=O)c2ccc([N+](=O)[O-])c(OCc3cccc4ccccc34)c2)c(OCc2ccccc2)c1
Activity: 88%

CC(C)COc1cc(C(=O)O)ccc1NC(=O)c1ccc([N+](=O)[O-])cc1
Activity: 90%

CC(C)COc1cccc(C(=O)Nc2ccc(C(=O)O)cc2OCC(C)C)c1
Activity: 97%

COc1cc(C(=O)O)ccc1NC(=O)c1ccc([N+](=O)[O-])c(OC)c1
Activity: 94%
